Laboratory results from ChEMBL document CHEMBL4261495, “Antitrypanosomal and antileishmanial activity of prenyl-1,2,3-triazoles” (Medchemcomm, 2017).

Columns and labels:
[1] = system: Leishmania donovani; experiment: Antileishmanial activity against Leishmania donovani S1 promastigotes after 72 hrs by alamar blue assay; type: functional, organism-based; details: S1, 72 h
Method in brief: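 Leishmania donovani strain S1 promastigotes at 2×10^6 cells/mL were exposed to final concentrations of 40, 8 and 1.6 µg/mL. Plates were incubated 72 h at 26 °C, and growth was read by Alamar blue. Pentamidine and amphotericin B served as standards.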

[2] = target: Sterol 14-alpha demethylase (Trypanosoma cruzi (strain CL Brener)) (UniProt Q7Z1V1); experiment: Inhibition of Trypanosoma cruzi CYP51 assessed as residual enzyme activity at 100 uM using [3H]-MDL as substrate pretreated for 5 mins followed by NADPH addition by RP-HPLC analysis relative to control
Method in brief: (§1)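 TcCYP51 was reconstituted with T. brucei CPR and DLPC (1:2:50 molar), preincubated 10 min at room temperature. The reaction held 1 µM enzyme and 50 µM [3H]-labelled/unlabelled 24-methylenedihydrolanosterol in 20 mM MOPS pH 7.4, 50 mM KCl, 5 mM MgCl2, 10% glycerol, isocitrate dehydrogenase and 25 mM isocitrate. Inhibitor (1-100 µM) was preincubated 5 min at 37 °C, then 5 µM NADPH started the reaction. Products were detected by radioactivity.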

[3] = system: Vero; experiment: Cytotoxicity against African green monkey Vero cells at 20 uM after 2 days by neutral red uptake assay; type: cell-based; details: chlorocebus sabaeus, 48 h
[4] = target: Sterol 14-alpha demethylase (Trypanosoma cruzi (strain CL Brener)) (UniProt Q7Z1V1); experiment: Inhibition of Trypanosoma cruzi CYP51 assessed as residual enzyme activity at 100 uM using [3H]-MDL as substrate pretreated for 10 mins followed by NADPH addition by RP-HPLC analysis relative to control; method in brief: as §1
[5] = Octanol/water partition coefficient, log P of the compound; type: physicochemical
[6] = system: Trypanosoma cruzi; experiment: Antitrypanosomal activity against Trypanosoma cruzi strain CL Brener epimastigotes measured after 72 hrs by Neubauer chamber based cell counting method; type: functional, organism-based
Method in brief: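 CL-Brener epimastigotes were grown in BHT medium at 28 °C and seeded at 3-4 × 10^6 parasites/mL. Compound was added in DMSO (1% final) at 5-100 µg/mL, with benznidazole as positive control. After 72 h, parasites were counted in a Neubauer chamber and inhibition was taken relative to untreated growth. IC50 came from the inhibition-concentration plot. Triplicates were run; values average three independent experiments.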

[7] = target: Sterol 14-alpha demethylase (Trypanosoma cruzi (strain CL Brener), UniProt Q7Z1V1); experiment: Binding affinity to Trypanosoma cruzi CYP51 by spectrophotometric method
Method in brief: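 Spectral titration used 2 µM TcCYP51 in buffer A at 24 °C, scanned over 350-500 nm in tandem cuvettes. Ligand was added stepwise from 1 or 10 mM DMSO stocks until the spectral response peaked, with DMSO added to the reference cuvette. Apparent Kd came from fitting absorbance change against free ligand concentration to a rectangular hyperbola.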

Sterol 14-alpha demethylase (Trypanosoma cruzi (strain CL Brener)), sequence (Q7Z1V1 whole entry, looked up): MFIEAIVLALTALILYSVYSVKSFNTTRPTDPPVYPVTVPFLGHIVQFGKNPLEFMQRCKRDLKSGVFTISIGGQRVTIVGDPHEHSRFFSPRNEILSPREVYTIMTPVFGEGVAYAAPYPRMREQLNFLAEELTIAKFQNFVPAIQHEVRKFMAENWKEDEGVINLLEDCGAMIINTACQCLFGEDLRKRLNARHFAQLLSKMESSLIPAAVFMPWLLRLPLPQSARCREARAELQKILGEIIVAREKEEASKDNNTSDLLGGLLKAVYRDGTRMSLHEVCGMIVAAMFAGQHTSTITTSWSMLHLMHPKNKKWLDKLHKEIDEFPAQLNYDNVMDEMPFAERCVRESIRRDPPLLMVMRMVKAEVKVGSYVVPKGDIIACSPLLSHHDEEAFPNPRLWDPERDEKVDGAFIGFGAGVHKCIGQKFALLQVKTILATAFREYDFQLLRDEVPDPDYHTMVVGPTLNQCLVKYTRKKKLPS
Sterol 14-alpha demethylase, sequence (Q7Z1V1 whole entry): as the sequence (Q7Z1V1 whole entry, looked up) above

Activity [2] | Activity [4] | logP [5] | IC50 [6] | Kd [7] | Structure (SMILES) | IC50 [1] | Activity [3]
35% | 63% | 5.25 | 9 µM |  | COC(=O)c1cn(C/C=C(\C)CC/C=C(\C)CCC=C(C)C)nn1 | 31 µM | Non-Toxic
26% | 59% | 5.25 | 15 µM |  | COC(=O)c1cn(C/C=C(/C)CC/C=C(\C)CCC=C(C)C)nn1 | 11 µM | Non-Toxic
 |  | 3.2 | 87 µM |  | COC(=O)c1cn(C/C=C(\C)CCC=C(C)C)nn1 | > 100 µM | Non-Toxic
 |  | 3.2 | 87 µM |  | COC(=O)c1cn(C/C=C(/C)CCC=C(C)C)nn1 | > 100 µM | Non-Toxic
 |  | 4.05 | 44 µM |  | CCCc1cn(C/C=C(/C)CCC=C(C)C)nn1 | 44 µM | Non-Toxic
 |  | 1.3 | > 100 µM |  | COC(=O)c1cn(CC=C(C)C)nn1 | > 100 µM | Non-Toxic
 |  | 2.47 | > 100 µM |  | CCCc1cn(CC=C(C)C)nn1 | > 100 µM | Non-Toxic
 |  | 2.82 | > 100 µM |  | CC(C)=CCn1cc(-c2ccccc2)nn1 | > 100 µM | Non-Toxic
 |  | 3.46 | > 100 µM |  | CCCCCc1cn(CC=C(C)C)nn1 | > 100 µM | Non-Toxic
 |  | 4.5 | 31 µM |  | CCCc1cn(C/C=C(\C)CCC=C(C)C)nn1 | 72 µM | Non-Toxic

Further lines, the compound ahead of its results:

Structure (SMILES) | Activity [2] | Activity [4] | logP [5] | IC50 [6] | Kd [7] | IC50 [1] | Activity [3]
CC(C)=CCC/C(C)=C/Cn1cc(-c2ccccc2)nn1 |  |  | 4.91 | 39 µM |  | 49 µM | Non-Toxic
CCCCCCCCc1cn(C/C=C(\C)CCC=C(C)C)nn1 |  |  | 6.92 | 27 µM |  | 57 µM | Non-Toxic
O=C(Cn1ccnc1[N+](=O)[O-])NCc1ccccc1 [BENZNIDAZOLE] |  |  | 0.78 |  |  |  | 
N=C(N)c1ccc(OCCCCCOc2ccc(C(=N)N)cc2)cc1 [PENTAMIDINE] |  |  | 1.49 |  |  |  | 
CC(C)=CCC/C(C)=C/CC/C(C)=C\Cn1cc(-c2ccccc2)nn1 |  |  | 6.95 | 32 µM |  | 49 µM | Non-Toxic
CCCCCCCCc1cn(CC=C(C)C)nn1 |  |  | 4.92 | 27 µM |  | > 100 µM | Non-Toxic
CCCc1cn(C/C=C(\C)CC/C=C(\C)CCC=C(C)C)nn1 | 27% | 56% | 6.5 | 18 µM |  | 51 µM | Non-Toxic
CC(C)=CCC/C(C)=C/CC/C(C)=C/Cn1cc(-c2ccccc2)nn1 |  |  | 6.95 | 34 µM |  | 48 µM | Non-Toxic
CC(C)=CCC/C(C)=C\Cn1cc(-c2ccccc2)nn1 |  |  | 4.91 | 39 µM |  | 49 µM | Non-Toxic
CCCCCc1cn(C/C=C(/C)CCC=C(C)C)nn1 |  |  | 5.45 | 36 µM |  | 40 µM | Non-Toxic
CCCCCc1cn(C/C=C(\C)CCC=C(C)C)nn1 |  |  | 5.45 | 51 µM |  | 94 µM | Non-Toxic
CCCCCCCCc1cn(C/C=C(/C)CC/C=C(\C)CCC=C(C)C)nn1 |  |  | 8.76 | > 100 µM |  | 52 µM | Non-Toxic
CCCCCc1cn(C/C=C(\C)CC/C=C(\C)CCC=C(C)C)nn1 | 9% | 33% | 7.5 | 29 µM |  | 44 µM | Non-Toxic
CCCCCc1cn(C/C=C(/C)CC/C=C(\C)CCC=C(C)C)nn1 | 7% | 39% | 7.5 | 18 µM | 7.6 µM | 11 µM | Non-Toxic
CCCCCCCCc1cn(C/C=C(/C)CCC=C(C)C)nn1 |  |  | 6.92 | 34 µM |  | 16 µM | Non-Toxic
CCCc1cn(C/C=C(/C)CC/C=C(\C)CCC=C(C)C)nn1 | 14% | 49% | 6.5 | 17 µM |  | 33 µM | Non-Toxic
CCCCCCCCc1cn(C/C=C(\C)CC/C=C(\C)CCC=C(C)C)nn1 |  |  | 8.76 | > 100 µM |  | 36 µM | Non-Toxic
